Molecules are shown by their SMILES.

Experimental findings from ChEMBL document CHEMBL1124493, “Synthesis and tumor uptake of 5-82Br- and 5-131I-labeled 5-halo-1-(2-fluoro-2-deoxy-beta-D-ribofuranosyl)uracils” (J Med Chem, 1989) are described below.

Series [1] deals with Mus musculus. Description: Biodistribution of intravenously injected [82Br]-labeled compound in skin of BDF1 female mice bearing subcutaneous Lewis lung carcinoma after 24 hours. It is filed as ADME, organism-based, Zone of skin. The settings on record: in vivo, iv. A digest of the protocol: (§1)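 Female BDF1 mice with subcutaneous Lewis lung carcinoma given an iv injection of [82Br]-labelled nucleoside, 47-130 μg carrying 20-60 kBq 82Br. Tissues were excised, weighed wet and γ-counted. Values are percent injected dose per gram of wet tissue, mean ± standard deviation of six animals, with organ-to-tumour ratios derived.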

In series [2] the test system is Mus musculus. Description: Biodistribution of intravenously injected [82Br]-labeled compound in heart of BDF1 female mice bearing subcutaneous Lewis lung carcinoma after 4 hours. It is filed as ADME, organism-based. Conditions: in vivo, iv. A digest of the protocol:
as §1

For series [3], the system named is Mus musculus. Description: Biodistribution of intravenously injected [82Br]-labeled compound in skin of BDF1 female mice bearing subcutaneous Lewis lung carcinoma after 0.50 hours. Format: ADME, organism-based, Zone of skin. Conditions: in vivo, iv, 0.5 h. A digest of the protocol: as §1
The test system of series [4] is Mus musculus. Description: Biodistribution of intravenously injected [82Br]-labeled compound in blood of BDF1 female mice bearing subcutaneous Lewis lung carcinoma after 24 hours. Conditions: in vivo, iv. Format: ADME, organism-based. The essentials:
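82Br-labeled nucleoside given intravenously to female BDF1 mice bearing subcutaneous Lewis lung carcinoma, at 47-130 μg carrying 20-60 kBq. Mice sacrificed at each time point. Wet-weighed tissues γ-counted. Values are percent injected dose per gram wet tissue, mean ± SD, n = 6.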

Series [5] concerns Mus musculus. Description: Biodistribution of intravenously injected [82Br]-labeled compound in tumor of BDF1 female mice bearing subcutaneous Lewis lung carcinoma after 2 hours. Conditions: in vivo, iv. It is filed as ADME, organism-based.
The subject of series [6] is Mus musculus. Description: Biodistribution of intravenously injected [82Br]-labeled compound in stomach of BDF1 female mice bearing subcutaneous Lewis lung carcinoma after 0.50 hours. Format: ADME, organism-based. Conditions: in vivo, iv, 0.5 h.
For series [7], the system named is Mus musculus. Description: Biodistribution of intravenously injected [82Br]-labeled compound in stomach of BDF1 female mice bearing subcutaneous Lewis lung carcinoma after 0.25 hours. Conditions: in vivo, iv. It is filed as ADME, organism-based.
The test system of series [8] is Mus musculus. Description: Biodistribution of intravenously injected [82Br]-labeled compound in kidney of BDF1 female mice bearing subcutaneous Lewis lung carcinoma after 8 hours. Format: ADME, organism-based. The settings on record: in vivo, iv. A digest of the protocol: as §1
In series [9] the test system is Mus musculus. Description: Biodistribution of intravenously injected [82Br]-labeled compound in spleen of BDF1 female mice bearing subcutaneous Lewis lung carcinoma after 0.25 hours. Conditions: in vivo, iv. It is filed as ADME, organism-based. The essentials: as §1
Series [10] has as its system Mus musculus. Description: Biodistribution of intravenously injected [82Br]-labeled compound in liver of BDF1 female mice bearing subcutaneous Lewis lung carcinoma after 2 hours. It is filed as ADME, organism-based. Conditions: in vivo, iv. A digest of the protocol: as §1
Series [11] has as its system Mus musculus. Description: Biodistribution of intravenously injected [82Br]-labeled compound in gut of BDF1 female mice bearing subcutaneous Lewis lung carcinoma after 4 hours. Format: ADME, organism-based. The settings on record: in vivo, iv. The essentials: as §1
Series [12] has as its system Mus musculus. Description: Biodistribution of intravenously injected [82Br]-labeled compound in tumor of BDF1 female mice bearing subcutaneous Lewis lung carcinoma after 4 hr. Format: ADME, organism-based. The settings on record: in vivo, iv.
Series [13] deals with Mus musculus. Description: Biodistribution of intravenously injected [82Br]-labeled compound in heart of BDF1 female mice bearing subcutaneous Lewis lung carcinoma after 24 hours. It is filed as ADME, organism-based. Conditions: in vivo, iv. A digest of the protocol:
as §1

In series [14] the test system is Mus musculus. Description: Biodistribution of intravenously injected [82Br]-labeled compound in spleen of BDF1 female mice bearing subcutaneous Lewis lung carcinoma after 1 hours. Format: ADME, organism-based. Conditions: in vivo, iv. A digest of the protocol:
as §1

Series [15] deals with Mus musculus. Description: Biodistribution of intravenously injected [82Br]-labeled compound in muscle of BDF1 female mice bearing subcutaneous Lewis lung carcinoma after 4 hours. It is filed as ADME, organism-based, Muscle tissue. The settings on record: in vivo, iv. A digest of the protocol:
as §1

Series [16] concerns Mus musculus. Description: Biodistribution of intravenously injected [82Br]-labeled compound in lung of BDF1 female mice bearing subcutaneous Lewis lung carcinoma after 0.5 hours. It is filed as ADME, organism-based. The settings on record: in vivo, iv. A digest of the protocol: as §1
In series [17] the test system is Mus musculus. Description: Biodistribution of intravenously injected [82Br]-labeled compound in skin of BDF1 female mice bearing subcutaneous Lewis lung carcinoma after 1 hours. Conditions: in vivo, iv. Format: ADME, organism-based, Zone of skin. The essentials: as §1
In series [18] the test system is Mus musculus. Description: Biodistribution of intravenously injected [82Br]-labeled compound in muscle of BDF1 female mice bearing subcutaneous Lewis lung carcinoma after 0.5 hours. Format: ADME, organism-based, Muscle tissue. The settings on record: in vivo, iv. A digest of the protocol:
as §1

Series [19] concerns Mus musculus. Description: Biodistribution of intravenously injected [131I]-labeled compound in lung of BDF1 female mice bearing subcutaneous Lewis lung carcinoma after 0.25 hours. It is filed as ADME, organism-based. Conditions: in vivo, iv. The essentials: (§2)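 Female BDF1 mice bearing subcutaneous Lewis lung carcinoma received a single intravenous dose of 0.5-1.8 μg of the 131I-labeled nucleoside (55-110 kBq). They were sacrificed at set times, and tissues were weighed wet and γ-counted. Activity is expressed as percent of injected dose per gram of wet tissue, given as mean ± standard deviation for six animals.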

Series [20] has as its system Mus musculus. Description: Biodistribution of intravenously injected [131I]-labeled compound in bone of BDF1 female mice bearing subcutaneous Lewis lung carcinoma after 0.25 hours. Conditions: in vivo, iv. It is filed as ADME, organism-based, Bone element. The essentials:
as §2

Series [21] is filed under the species Mus musculus. Description: Urinary iodide observed in BDF1 female mice bearing lewis lung tumor after 2-3 hr of injected [131I]-compound. Format: functional, tissue-based. Conditions: Urine.
For series [22], the system named is Mus musculus. Description: Biodistribution of intravenously injected [131I]-labeled compound in muscle of BDF1 female mice bearing subcutaneous Lewis lung carcinoma after 4 hours. Format: ADME, organism-based, Muscle tissue. Conditions: in vivo, iv. A digest of the protocol: (§3)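 Female BDF1 mice with subcutaneous Lewis lung carcinoma given i.v. 0.5-1.8 μg of 131I-labeled nucleoside (55-110 kBq). Killed at set times. Tissues weighed wet and γ-counted. Radioactivity expressed as percent injected dose per gram wet tissue, mean ± SD of six animals.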

In series [23] the test system is Mus musculus. Description: Biodistribution of intravenously injected [131I]-labeled compound in skin of BDF1 female mice bearing subcutaneous Lewis lung carcinoma after 24 hours. Format: ADME, organism-based, Zone of skin. The settings on record: in vivo, iv. A digest of the protocol:
as §3

Series [24] concerns Mus musculus. Description: Biodistribution of intravenously injected [131I]-labeled compound in blood of BDF1 female mice bearing subcutaneous Lewis lung carcinoma after 0.25 hours. The settings on record: in vivo, iv. It is filed as ADME, organism-based. A digest of the protocol: as §2
Series [25] has as its system Mus musculus. Description: Biodistribution of intravenously injected [131I]-labeled compound in bone of BDF1 female mice bearing subcutaneous Lewis lung carcinoma after 0.5 hours. Format: ADME, organism-based, Bone element. The settings on record: in vivo, iv. The essentials:
as §2

Series [26] deals with Mus musculus. Description: Biodistribution of intravenously injected [131I]-labeled compound in spleen of BDF1 female mice bearing subcutaneous Lewis lung carcinoma after 0.25 hours. It is filed as ADME, organism-based. Conditions: in vivo, iv. A digest of the protocol:
as §3

Series [27] relates to Mus musculus. Description: Biodistribution of intravenously injected [131I]-labeled compound in skin of BDF1 female mice bearing subcutaneous Lewis lung carcinoma after 8 hours. It is filed as ADME, organism-based, Zone of skin. The settings on record: in vivo, iv. A digest of the protocol:
as §3

In series [28] the test system is Mus musculus. Description: Biodistribution of intravenously injected [131I]-labeled compound in stomach of BDF1 female mice bearing subcutaneous Lewis lung carcinoma after 0.50 hours. Format: ADME, organism-based. Conditions: in vivo, iv, 0.5 h. A digest of the protocol: as §3
The test system of series [29] is Mus musculus. Description: Biodistribution of intravenously injected [131I]-labeled compound in liver of BDF1 female mice bearing subcutaneous Lewis lung carcinoma after 4 hours. The settings on record: in vivo, iv. Format: ADME, organism-based. A digest of the protocol:
as §2

The subject of series [30] is Mus musculus. Description: Biodistribution of intravenously injected [131I]-labeled compound in heart of BDF1 female mice bearing subcutaneous Lewis lung carcinoma after 0.50 hours. Format: ADME, organism-based. The settings on record: in vivo, iv, 0.5 h. The essentials:
as §2

Series [31] has as its system Mus musculus. Description: Biodistribution of intravenously injected [131I]-labeled compound in spleen of BDF1 female mice bearing subcutaneous Lewis lung carcinoma after 1 hours. It is filed as ADME, organism-based. The settings on record: in vivo, iv. A digest of the protocol: as §3
In series [32] the test system is Mus musculus. Description: Biodistribution of intravenously injected [131I]-labeled compound in spleen of BDF1 female mice bearing subcutaneous Lewis lung carcinoma after 4 hours. It is filed as ADME, organism-based. Conditions: in vivo, iv. A digest of the protocol:
as §3

Series [33] concerns Mus musculus. Description: Biodistribution of intravenously injected [131I]-labeled compound in blood of BDF1 female mice bearing subcutaneous Lewis lung carcinoma after 0.50 hours. Format: ADME, organism-based. The settings on record: in vivo, iv, 0.5 h. A digest of the protocol:
as §2

Series [34] relates to Mus musculus. Description: Biodistribution of intravenously injected [131I]-labeled compound in heart of BDF1 female mice bearing subcutaneous Lewis lung carcinoma after 24 hours. Format: ADME, organism-based. The settings on record: in vivo, iv. The essentials: as §2
Series [35] deals with Mus musculus. Description: Biodistribution of intravenously injected [131I]-labeled compound in tumor of BDF1 female mice bearing subcutaneous Lewis lung carcinoma after 0.25 hours. It is filed as ADME, organism-based. The settings on record: in vivo, iv. The essentials: as §3
For series [36], the system named is Mus musculus. Description: Biodistribution of intravenously injected [131I]-labeled compound in blood of BDF1 female mice bearing subcutaneous Lewis lung carcinoma after 2 hours. It is filed as ADME, organism-based. The settings on record: in vivo, iv. The essentials:
as §2

For series [37], the species on record is Mus musculus. Description: Urinary [131I]- compound observed in BDF1 female mice bearing lewis lung tumor after 24 hr of injected [131I]-compound. Format: functional, tissue-based. The settings on record: Urine.
Series [38] has as its system Mus musculus. Description: Biodistribution of intravenously injected [131I]-labeled compound in tumor of BDF1 female mice bearing subcutaneous Lewis lung carcinoma after 2 hours. Conditions: in vivo, iv. It is filed as ADME, organism-based. A digest of the protocol:
as §3

Regarding `O=c1[nH]c(=O)n([C@H]2O[C@@H](CO)[C@H](O)[C@H]2F)cc1Br`, the Injected dose/g turned out to be 0.22% with Mus musculus [1]; 0.49% in the series with Mus musculus [2]; 0.72% with Mus musculus [3]; 0.51% in the series on Mus musculus [4]; 0.57% with Mus musculus [5]; 0.79% with Mus musculus [6]. The Injected dose/g in the series with Mus musculus [7] is on record as 1.29%; with Mus musculus [8], 0.53%; in the series with Mus musculus [9], 1.06%; in the series with Mus musculus [10] it was 0.32%; with Mus musculus [11], 0.28%; with Mus musculus [12] it was 0.37%. Further, the Injected dose/g in the series on Mus musculus [13] is given as 0.48%; in the series with Mus musculus [14] it was 0.38%; with Mus musculus [15] it was 0.12%; with Mus musculus [16] it was 0.91%; with Mus musculus [17] it was 0.45%; in the series on Mus musculus [18], 0.4%.
As to `O=c1[nH]c(=O)n([C@@H]2O[C@H](CO)[C@@H](O)[C@H]2F)cc1I`, the Injected dose/g in the series with Mus musculus [19] was 7.9%; in the series with Mus musculus [20], 2.4%; in the series on Mus musculus [22] it was 1.3%; in the series with Mus musculus [23] it was 0.1%; in the series with Mus musculus [24], 19%; in the series on Mus musculus [25], 1.8%. In addition, the Injected dose/g came to 3.2% with Mus musculus [26]; 2.1% in the series with Mus musculus [27]; 4.6% in the series with Mus musculus [28]; 2.6% in the series on Mus musculus [29]; 6.4% in the series with Mus musculus [30]; 2.5% in the series on Mus musculus [31]. Further, the Injected dose/g in the series on Mus musculus [32] is 1.8%; in the series on Mus musculus [33], 16%; in the series with Mus musculus [34], 0.1%; in the series on Mus musculus [35], 4.9%; with Mus musculus [36] it was 8.9%; in the series on Mus musculus [38], 3.8%. Moreover, the figures for the Radioactive constituents in the series filed under Mus musculus [21] and in the series listed under Mus musculus [37] were 13.7% and 37.4%, respectively.
